Source: PubChem BioAssay (several laboratories)
A selection: hits, their analogues and other compounds. The true share with any hit is near 3.6%.
Hsp70 activator: Hsp70 transcriptional activation, primary screen. HeLa Hsp70 promoter luciferase reporter, luminescence; scaled: vehicle 0, proteasome-inhibitor control 100%. activation, % at 10 µM. 0.04% of 200,000 active;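 active = activation above the mean across all tested compounds plus 3 SD, cutoff set per campaign, cut at about 5.5% in these data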;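 note: 100% = MG132 at 30 µM as the positive control and 0% = DMSO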
PolyA inh: inhibitors of polyadenylation in S. cerevisiae. S. cerevisiae SKY197-pL101 polyadenylation reporter, beta-gal luminescence; efflux-impaired pdr1/pdr3 knockout yeast; score 100 = 6 SD above DMSO. activity score, % at 12 µM. 0.02% of 300,000 active. AID 1875;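 active = lowest replicate activity score at least 50, where 100 means six control SD above control mean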;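 note: yeast exposed to compound for 9 h at 30 °C; higher score means more reporter readthrough which indicates perturbed polyadenylation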
PERK inhibitor: human PERK inhibition, primary cell-based screen; CHO PERK-DD fusion, SEAP luminescence translation reporter; inhibition, % at 5.6 µM; 0.17% of 220,000 active;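 active = inhibition above the mean inhibition of all tested compounds plus 3 SD, set separately per screening campaign, cut at about 2.9% in these data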;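 note: PERK kinase domain activated by AP20187 dimerizer at 100 nM; 0% = DMSO with dimerizer and 100% = rapamycin at 8.4 µM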
HSF1 inhib: HSF1 inhibition | AID 2098 | NIH3T3-HGL HSE-luciferase, MG132-induced, luminescence 8 h; hits give low values | activity change, negative = inhibition, % at 7.5 µM (by protocol) | 0.77% of 300,000 active;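 active = more than half of replicate wells show activity change below -50%, luminescence cut by over half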;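 note: luciferase reports HSF-1 transcriptional activity via heat shock element; 0% = median of DMSO wells and -100% = zero luminescence signal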
AHR act: activates the human aryl hydrocarbon receptor | P35869 | AHR-responsive luciferase reporter cells, luminescence | activation, % at 5 µM | 2.5% of 320,000 active; in the data active = activation above about 47%;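 note: 0% = vehicle wells and 100% = reference agonist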
STAT3 act: activators of IL-6 induced STAT3 signaling | activation (% of control), % at 5.6 µM | U3A cells, IL-6 STAT3-luciferase reporter, luminescence; 100% = signal with IL-6 EC80 alone | 0.91% of 190,000 active;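 active = activation above the screen-wide mean of compound activation plus 3 SD, cut at about 130% in these data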;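 note: 0% = background luminescence of wells with medium and substrate only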
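system = STAT3-luciferase reporter U3A cells | reagent = IL-6 stimulus at 33 ng/mL final | timing = 1 h compound pre-exposure, 6 h IL-6 stimulation, 37 °C | measured by = luminescence | evaluation = % activation versus median of IL-6-stimulated wells | control set = IL-6-only wells as 100% reference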
* = called active by the depositor.

Results for CC1(C)Cc2[nH]c3ccccc3c2C(C)(C)N1 ?
PolyA inh: 17.9; HSF1 inhib: -15.4; AHR act: 1.3

How did Cc1ccc(OCC(=O)N/N=C\c2c(C)n(C)c3ccccc23)c([N+](=O)[O-])c1 do in these assays?
Hsp70 activator: -0.2; PolyA inh: -13.1; PERK inhibitor: -0.8; HSF1 inhib: -15.4; AHR act: 60.5*; STAT3 act: 93.9

Results for CCOc1ccc(CNC(=S)Nc2ccccc2)cc1Cl ?
PolyA inh: 4.8; HSF1 inhib: 3.7; AHR act: 29.3

How did Cc1ccc(-n2ncc3ccccc3c2=O)cc1Cl do in these assays?
Hsp70 activator: 0.2; PolyA inh: -9.3; PERK inhibitor: -0.7; HSF1 inhib: 74.7; AHR act: 8.0; STAT3 act: 91.0

What do the screens show for `CCOC(=O)c1nn(-c2ccccc2C)c(=O)cc1OCC(=O)N1CCN(c2ccccc2)CC1`?
PolyA inh: 18.3; HSF1 inhib: -0.9; AHR act: -0.1

How did O=C(Cn1nc(-c2ccc(Cl)cc2)ccc1=O)NCc1ccc2c(c1)OCO2 do in these assays?
Hsp70 activator: 1.4; PolyA inh: 14.6; PERK inhibitor: 2.1; HSF1 inhib: -0.9; AHR act: 53.9*; STAT3 act: 99.8

Results for CCCc1cc(=O)[nH]c(SCC(=O)NCCN2C(=O)CSC2=O)n1 ?
AHR act: 0.6

What do the screens show for `Cc1ccc(C(=O)NCc2ccc(N3CCN(C)CC3)cc2)cc1C`?
PolyA inh: -2.3; HSF1 inhib: -69.3*; AHR act: 2.3

How did CCCn1c(=N)n(CC(=O)c2cccs2)c2ccccc21 do in these assays?
Hsp70 activator: 0.4; PolyA inh: 9.1; PERK inhibitor: -0.5; HSF1 inhib: -4.8; AHR act: 18.3; STAT3 act: 103.1

How did Cc1ccc2c(c1)c(C1=c3ccccc3=NC1=O)c(O)n2C do in these assays?
PolyA inh: 10.7; HSF1 inhib: 124.9; AHR act: 66.0*

How did CC(=O)Nc1c(C(=O)c2ccccc2)oc2ccccc12 do in these assays?
Hsp70 activator: 0.0; PolyA inh: -11.9; PERK inhibitor: 0.0; HSF1 inhib: -7.5; AHR act: 108.6*; STAT3 act: 80.0

What do the screens show for `O=C(N/N=C/c1cc2c(cc1Cl)OCO2)c1cc(-c2ccccc2)n[nH]1`?
PolyA inh: 2.5; HSF1 inhib: -0.5; AHR act: 34.1

Results for Cc1cc(=O)[nH]c2c1c(=O)[nH]n2C1CC(C)N(C)CC1C (configuration not stated) ?
Hsp70 activator: -0.4; PolyA inh: 0.3; PERK inhibitor: 1.8; HSF1 inhib: -57.1*; AHR act: 0.8; STAT3 act: 99.2

How did COc1cc(NC(=O)CSc2nnc3c(C)cc4c(C)ccc(C)c4n23)c(C(=O)O)cc1OC do in these assays?
Hsp70 activator: -0.1; PolyA inh: 8.1; PERK inhibitor: 0.6; HSF1 inhib: 1.1; AHR act: 0.4; STAT3 act: 101.3

How did CCn1c(C)cc(/C=C2/NC(=O)N(c3ccccc3)C2=O)c1C do in these assays?
Hsp70 activator: -0.1; PolyA inh: -5.5; PERK inhibitor: 0.0; HSF1 inhib: -52.1*; AHR act: 27.4; STAT3 act: 101.2

How did Cc1cccnc1NC(=O)Nc1ccccc1 do in these assays?
PolyA inh: -5.0; PERK inhibitor: -0.3; HSF1 inhib: 2.7; AHR act: 3.8

Results for N=c1sccn1CC(=O)Nc1cc(S(=O)(=O)N2CCCC2)ccc1Cl ?
Hsp70 activator: -0.1; PolyA inh: 2.7; PERK inhibitor: -0.8; HSF1 inhib: -6.9; AHR act: -1.2; STAT3 act: 110.9

Results for CC(=O)NC(c1ccc(C)cc1)c1cc(Cl)c2cccnc2c1O (configuration not stated) ?
PolyA inh: -24.7; HSF1 inhib: -83.2*

Results for O=C(Nc1ccc(F)c(F)c1)c1cnc(-c2ccccc2)nc1-c1ccccc1 ?
Hsp70 activator: -0.1; PolyA inh: -17.0; PERK inhibitor: 1.0; HSF1 inhib: -0.5; AHR act: 65.3*; STAT3 act: 101.6

Results for O=C(Cn1nc(-c2ccc(Cl)cc2)ccc1=O)NCC1CCCO1 (configuration not stated) ?
Hsp70 activator: -0.2; PolyA inh: 11.5; PERK inhibitor: 0.5; HSF1 inhib: -56.6*; AHR act: -0.9; STAT3 act: 100.2

How did CCCCC(=O)Nc1nc2c(OC)ccc(OC)c2s1 do in these assays?
Hsp70 activator: 0.2; PolyA inh: 7.1; PERK inhibitor: -0.1; HSF1 inhib: 6.5; AHR act: 64.3*; STAT3 act: 85.3

Results for CC(C(=O)OCC(=O)Nc1ccc(S(N)(=O)=O)cc1)N1C(=O)c2ccccc2C1=O (configuration not stated) ?
AHR act: -0.5

What do the screens show for `O=C(c1ccccc1-c1nc(-c2ccc(Cl)cc2)no1)N1CCCC1`?
Hsp70 activator: 0.0; PolyA inh: -24.7; PERK inhibitor: -1.6; HSF1 inhib: 4.3; AHR act: 53.3*; STAT3 act: 115.4

What do the screens show for `O=C(Nc1ccc(Cl)c(-c2nc3ccccc3[nH]2)c1)c1cccnc1`?
Hsp70 activator: -0.4; PolyA inh: -1.1; PERK inhibitor: -0.7; HSF1 inhib: -6.2; AHR act: 51.8*; STAT3 act: 92.8

Results for COc1cccc(N(CC(=O)Nc2cccnc2)S(C)(=O)=O)c1 ?
Hsp70 activator: -0.3; PolyA inh: 10.7; PERK inhibitor: 0.5; HSF1 inhib: -80.8*; AHR act: 2.7; STAT3 act: 101.6

What do the screens show for `O=c1[nH]c2ccccc2nc1CCc1ccccc1`?
Hsp70 activator: 0.1; PolyA inh: -1.3; PERK inhibitor: 0.9; HSF1 inhib: 8.0; AHR act: 58.3*; STAT3 act: 91.6

What do the screens show for `COCCNC(=O)COC(=O)c1cc(-c2ccc(OC)cc2)nc2ccccc12`?
Hsp70 activator: 0.0; PolyA inh: 9.6; PERK inhibitor: -1.0; HSF1 inhib: 12.8; AHR act: -0.7; STAT3 act: 77.1

Results for CC(C)c1ccc(-n2nc3ccc(N)cc3n2)cc1 ?
Hsp70 activator: -0.3; PolyA inh: -4.2; PERK inhibitor: 0.8; HSF1 inhib: -3.9; AHR act: 58.0*; STAT3 act: 83.1

How did COc1cc(OC)cc(N2C(=O)CC(N3CCC(C(=O)N4CCCCC4)CC3)C2=O)c1 (configuration not stated) do in these assays?
PolyA inh: -9.1; HSF1 inhib: -2.8

Results for O=C(Nc1ccc(OC(F)(F)F)cc1)c1ccc2ccccc2n1 ?
Hsp70 activator: 0.9; PolyA inh: 7.7; PERK inhibitor: -0.4; HSF1 inhib: 10.0; AHR act: 47.3*; STAT3 act: 122.0

What do the screens show for `Cc1ccc(C(=O)Nc2ccccc2C(=O)O)cc1S(=O)(=O)Nc1ccc(Br)cc1`?
PolyA inh: -13.0; HSF1 inhib: -1.2; AHR act: 6.1

How did Cc1cccc(N2CCN(c3ccc(N4C(=O)CCCC4=O)cc3[N+](=O)[O-])CC2C)c1 (configuration not stated) do in these assays?
Hsp70 activator: -0.2; PolyA inh: 0.2; PERK inhibitor: -0.1; HSF1 inhib: -4.3; AHR act: 70.0*; STAT3 act: 86.6
